Results as given in ChEMBL document CHEMBL1909534, “Solvent-free, microwave assisted Knoevenagel condensation of novel 2,5-disubstituted indole analogues and their biological evaluation” (Eur J Med Chem, 2011).
Active and inactive are the calls of the source. The calls are words filed in the database; no cut-off is given here.

Assays:
[1] = Antioxidant activity assessed as ferric ion reducing ability at after 20 mins by spectrophotometric analysis; type: functional
How it was run: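 10, 50 and 500 μg samples in 2.5 mL 200 mmol/L sodium phosphate pH 6.6 plus 2.5 mL 1% potassium ferricyanide, 20 min at 50 °C. Then 2.5 mL 10% TCA added; 5 mL of this mixed with 5 mL water and 1 mL 0.1% FeCl3, and A700 read. BHA as standard.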

HeLa = test: Cytotoxicity against human HeLa cells by MTT assay; type: functional, cell-based
How it was run: (§1)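 Cells grown in RPMI 1640 with 10% FCS, penicillin 100 U/mL and streptomycin 100 μg/mL at 37 °C, 5% CO₂. Seeded at 1 × 10⁵ cells/well. Compounds diluted in DMSO, tested at 0–100 µg/mL. Viability read by MTT kit, with medium-only wells as control. IC50 derived by non-linear regression from three independent experiments.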

[2] = Antioxidant activity assessed as equivalents of ascorbic acid at 10 to 500 ug after 90 mins; type: functional
How it was run: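 Phosphomolybdenum method: 10, 50 and 500 μg samples mixed with 1.9 mL reagent (0.6 M sulfuric acid, 28 mM sodium phosphate, 4 mM ammonium molybdate), held 90 min at 95 °C, cooled, A695 read against blank. Values are μg ascorbic acid equivalents per mg, taken from an ascorbic acid standard curve.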

A549 = test: Cytotoxicity against human A549 cells by MTT assay; type: functional, cell-based; how it was run: as §1
HEp-2 = test: Cytotoxicity against human Hep2 cells by MTT assay; type: functional, cell-based; how it was run: as §1
[3] = tested on: Radical scavenging activity; test: Antioxidant activity assessed as DPPH free radical scavenging activity after 20 mins; type: functional
How it was run: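 DPPH method: samples at 10, 50 and 100 μg/100 μl made up to 100 μl with MeOH, mixed with 5 mL 0.1 mM methanolic DPPH, shaken, left 20 min at 27 °C; A517 read against control without sample. % scavenging = (control OD − sample OD)/control OD × 100. BHA as standard.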

SMILES | Activity [1] | IC50 (HeLa) | Activity [2] | IC50 (A549) | IC50 (HEp-2) | Activity [3]
CC1=NNC(=O)/C1=C/c1c(-c2ccccc2)[nH]c2ccc(C)cc12 | Dose-dependent effect | > 100 µM | Active | 7.7 µM | 26.3 µM | inactive
O=C1NC(=O)/C(=C/c2c[nH]c3ccccc23)S1 | Dose-dependent effect | 60.7 µM | Active | 87.7 µM | > 100 µM | Dose-dependent effect
CC1=NNC(=O)/C1=C/c1c[nH]c2ccccc12 | Dose-dependent effect | 33.1 µM | Active | 3.4 µM | 1.2 µM | Dose-dependent effect
Cc1ccc2[nH]c(-c3ccccc3)c(C=C3C(=O)NC(=O)NC3=O)c2c1 | Dose-dependent effect | > 100 µM | Active | > 100 µM | > 100 µM | inactive
Cc1ccc2[nH]c(-c3ccccc3)c(/C=C3\SC(=O)NC3=O)c2c1 | Dose-dependent effect | > 100 µM | Active | > 100 µM | > 100 µM | inactive
O=C1NC(=O)C(=Cc2c(-c3ccccc3)[nH]c3ccc(Cl)cc23)C(=O)N1 | Dose-dependent effect | 30 µM | Active | 27 µM | > 100 µM | Dose-dependent effect
O=C1NC(=O)/C(=C/c2c(-c3ccccc3)[nH]c3ccc(Cl)cc23)S1 | Dose-dependent effect | 7 µM | Active | 4.5 µM | 12.1 µM | Dose-dependent effect
COc1cccc2c1C(=O)c1c(O)c3c(c(O)c1C2=O)C[C@@](O)(C(=O)CO)C[C@@H]3O[C@H]1C[C@H](N)[C@H](O)[C@H](C)O1 [DOXORUBICIN] |  | 0.71 µM |  | 0.7 µM | 8.7 µM | 
Cc1ccc2[nH]c(-c3ccccc3)c(C=C3C(=O)NC(=S)NC3=O)c2c1 | Dose-dependent effect | > 100 µM | Active | > 100 µM | > 100 µM | inactive
O=C1NC(=S)NC(=O)C1=Cc1c[nH]c2ccccc12 | Dose-dependent effect | 63 µM | Active | 52.3 µM | > 100 µM | Dose-dependent effect
CC1=NNC(=O)/C1=C/c1c(-c2ccccc2)[nH]c2ccc(Cl)cc12 | Dose-dependent effect | 2.1 µM | Active | 1 µM | 7.9 µM | Dose-dependent effect
O=C1NC(=S)NC(=O)C1=Cc1c(-c2ccccc2)[nH]c2ccc(Cl)cc12 | Dose-dependent effect | 23.5 µM | Active | 27.5 µM | 45.7 µM | Dose-dependent effect
O=C1NC(=O)C(=Cc2c[nH]c3ccccc23)C(=O)N1 | Dose-dependent effect | 74 µM | Active | 77.4 µM | > 100 µM | Dose-dependent effect
